Common to all, as to assay type: functional
Assay [1] is described as follows: Antioxidant activity assessed as scavenging of superoxide anions after 10 mins by spectrophotometry. In a few lines:
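Superoxide generated photochemically in 50 mM phosphate buffer pH 7.8 with 13 mM L-methionine, 75 μM nitroblue tetrazolium, 100 μM EDTA, 2 μM riboflavin. Compound at 0–200 μM (12.5–200 μM tested), fluorescent light 10 min at 25 °C; dark-kept mixtures as controls; read at 575 nm. Triplicates in three independent experiments.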

The nature of assay [2]: Antioxidant activity assessed as scavenging of DPPH at 34.4 uM up to 10 mins by spectrophotometry. The essentials: (§1)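 Kinetic run: reaction medium with 10 nmol DPPH radicals in ethanol and compound at the stated concentration, DPPH scavenging followed over time up to 10 min. Three independent experiments, each in triplicate.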
(In general: The DPPH test is a chemical assay of radical scavenging.)

Assay [3] can be described thus: Antioxidant activity assessed as concentration required to scavenge 50% superoxide anions after 10 mins by spectrophotometry.
The nature of assay [4]: Antioxidant activity assessed as scavenging of DPPH at 160 uM after 30 mins by spectrophotometry.
Another assay concerns 786-0. The assay can be described thus: Growth inhibition of human 786-0 cells after 48 hrs by sulforhodamine B assay. As to conditions: 786-0, 48 h. (In general: In SRB staining, fixed cells bind dye roughly in proportion to their protein.)
Assay [5] can be described thus: Antioxidant activity assessed as scavenging of DPPH at 20.3 uM up to 10 mins by spectrophotometry. In a few lines: as §1
Assay [6] is described as follows: Growth inhibition of human NCI-ADR-RES cells after 48 hrs by sulforhodamine B assay.
A short description of assay [7]: Antioxidant activity assessed as scavenging of DPPH at 20.3 uM after 1 min by spectrophotometry relative to resveratrol.
For another assay, the system named is HT-29. The assay can be described thus: Growth inhibition of human HT-29 cells after 48 hrs by sulforhodamine B assay. As to conditions: HT-29, 48 h.
The test system of a further assay is PC-3. The assay can be described thus: Growth inhibition of human PC3 cells after 48 hrs by sulforhodamine B assay. As to conditions: PC-3, 48 h.
In a further assay the test system is NCI-H460. The assay is described as follows: Growth inhibition of human NCI-H460 cells after 48 hrs by sulforhodamine B assay. As to conditions: NCI-H460, 48 h.
In another assay the test system is OVCAR-3. The assay can be described thus: Growth inhibition of human OVCAR3 cells after 48 hrs by sulforhodamine B assay. As to conditions: OVCAR-3, 48 h.
Assay [8] can be described thus: Antioxidant activity assessed as concentration required for 50% DPPH scavenging activity after 30 mins by spectrophotometry relative to monastrol.
A short description of assay [9]: Antioxidant activity assessed as concentration required for 50% DPPH scavenging activity after 30 mins by spectrophotometry.
Another assay has as its system U-251. The assay is described as follows: Growth inhibition of human U251 cells after 48 hrs by sulforhodamine B assay. The note with it: U-251, 48 h.

In general, GI50 refers to the concentration giving 50% growth inhibition. Low values mean more potent growth inhibition, high ones less potent growth inhibition. As a reminder, the IC50 is the concentration that inhibits the measured activity by half.

Each structure is given as a SMILES string. Values after ≈ are worked out from the molar mass of the structure shown. Active and inactive are the calls of the source. The rule behind the calls is not given here.

For the molecule `Oc1ccc(/C=C/c2cc(O)cc(O)c2)cc1`, the Activity entry in assay [1] is “Dose-dependent effect”; in [3] it was 121 µM. Moreover, the result in [2] and in assay [4] was Active.

`CCOC(=O)C1=C(C)NC(=O)NC1c1ccc(O)c(O)c1` (configuration not stated): the results for the Activity in [3] and in assay [5] were 33 µM and 488 pmol, respectively. The GI50 was 20.7 µg/mL (≈ 70.8 µM) in the assay on 786-0; 2.1 µg/mL (≈ 7.18 µM) in assay [6]; 37.8 µg/mL (≈ 129 µM) in the assay on HT-29; 18.2 µg/mL (≈ 62.3 µM) in the assay with PC-3; 34 µg/mL (≈ 116 µM) in the assay on NCI-H460; 1.6 µg/mL (≈ 5.47 µM) in the assay on OVCAR-3. In the assay on U-251, this molecule showed a GI50 of 0.25 µg/mL (≈ 0.855 µM). The fold change (FC) in assay [7] worked out at 2; in [8], 37. The outcome in [4] was Active. Also, the IC50 in assay [9] stood at 20.3 µM.

The record behind these values is ChEMBL document CHEMBL2010753, “Free radical scavenging and antiproliferative properties of Biginelli adducts” (2012).
